Screening data deposited in PubChem by Broad Institute.
In the library only some 2.5% were active in any assay of this set; here they are far more common.
MLL AF4-AF9 inh: MLL-AF4/AF9 protein interaction inhibition; AlphaScreen, biotin-AF4 peptide binding to FLAG-AF9; inhibition, % at 10 µM; actives 0.47% (n = 350,000);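 active means every replicate reaching a set inhibition limit, whatever the replicate mean, cut at about 25% in these data; inconclusive means mean inhibition reaches that limit but some replicates miss it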
Target sequence (P42568 whole entry, looked up): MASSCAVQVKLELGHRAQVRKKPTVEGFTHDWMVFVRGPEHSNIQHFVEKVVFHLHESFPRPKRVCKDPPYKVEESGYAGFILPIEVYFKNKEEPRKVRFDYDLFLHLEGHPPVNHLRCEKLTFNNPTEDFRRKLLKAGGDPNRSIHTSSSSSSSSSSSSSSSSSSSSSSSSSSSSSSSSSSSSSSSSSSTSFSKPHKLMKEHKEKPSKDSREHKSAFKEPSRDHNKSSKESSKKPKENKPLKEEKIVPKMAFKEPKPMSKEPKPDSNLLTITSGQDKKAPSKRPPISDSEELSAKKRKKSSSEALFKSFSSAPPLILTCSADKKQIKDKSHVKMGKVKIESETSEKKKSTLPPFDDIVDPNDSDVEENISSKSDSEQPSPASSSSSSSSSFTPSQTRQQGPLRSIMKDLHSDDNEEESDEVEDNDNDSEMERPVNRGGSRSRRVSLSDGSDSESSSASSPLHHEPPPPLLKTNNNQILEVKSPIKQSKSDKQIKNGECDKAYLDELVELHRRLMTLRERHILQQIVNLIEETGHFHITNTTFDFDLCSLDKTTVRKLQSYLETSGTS
EWS-Fli block: blocks EWS/Fli oncoprotein-driven transcription. A673 NR0B1-luciferase reporter, viability-normalised. inhibition, % at 12.6 µM. actives 0.67% (n = 350,000);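 active means mean inhibition of at least 50% after viability correction, with every replicate also passing that limit; inconclusive means mean reaches 50% but only one of two replicates passes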;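 further: firefly luciferase signal divided by Alamar Blue viability fluorescence both relative to DMSO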
Glyco luc inh: N-linked glycosylation inhibition. D54 ERlucT glycosylation luciferase reporter, 24 h; percent of 100 nM tunicamycin response. reporter increase, % at 12.5 µM. actives 0.23% (n = 360,000);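 active means mean luciferase reporter signal, scaled so untreated is 0 and the glycosylation-blocking control 100, at or above a set limit in every replicate; inconclusive means mean reaches the limit but not every replicate does; inactive means mean below the limit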;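 further: luciferase carries N-glycosylation sites so blocking glycosylation raises the light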
FN deposition inh: fibronectin deposition inhibition. AH1F fibroblasts, Alexa488-fibronectin deposition fluorescence, overnight. inhibition, % at 12.6 µM. actives 0.086% (n = 350,000);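 active means mean inhibition across replicates of 30% or more, regardless of how many single replicates reach that level; inconclusive means mean under 30% yet at least half of replicates reach 30%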
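Schedule: 1 h cell adhesion before compound, then overnight fibronectin incubation; test system: AH1F fibroblast monolayer depositing Alexa488-labelled fibronectin into matrix; quantity: 10000 AH1F cells per well; probe or stimulus: fluorescent fibronectin at 24 nM final; signal: fluorescence, ex 485 nm, em 525 nm; evaluation: percent inhibition as loss of matrix-bound fibronectin fluorescence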
PAX8 reporter: lowers PAX8-driven luciferase in RMG-I cells; actives 1.2% (n = 360,000); inhibition, % at 12.6 µM; RMG-I TPO-luciferase reporter, SteadyGlo, 24 h;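 active means mean replicate inhibition at least 60% with every replicate also reaching 60%; inconclusive means only one of the two criteria is met; inactive means mean below 60% and not all replicates reaching 60%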;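 further: luciferase light reporting Pax8 driven TPO promoter activity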
Env fusion inh: HIV envelope-mediated fusion inhibition | inhibition, % at 12.3 µM | AID 651610 | actives 1.1% (n = 360,000) | HeLa-JRFL Env/CEM21 cell fusion, luciferase;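 active means mean replicate inhibition score of at least 50 and every replicate individually at or above 50; inconclusive means only one of the two criteria met; inactive means mean below 50 and not all replicates reaching 50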
Hits are given with their value; . = inactive; ? = inconclusive; / = no result given; ! = a repeat was not active; [ ] = another dose, or the depositor's remark.

SMILES | MLL AF4-AF9 inh | EWS-Fli block | Glyco luc inh | FN deposition inh | PAX8 reporter | Env fusion inh
C/C=C/c1cnc2c(c1)C(=O)N([C@@H](C)CO)C[C@@H](C)[C@H](CN(C)C(=O)Cc1ccccn1)O2 | . | . | / | / | . | .
COc1ccc(S(=O)(=O)N[C@@H]2C=C[C@H](CC(=O)N3CCC(Cc4ccccc4)CC3)O[C@@H]2CO)cc1 | . | . | / | . | . | 63[16.7 µM]
CC(C)NC(=O)N(C)C[C@@H]1Oc2ccc(NC(=O)Nc3ccc(F)cc3)cc2CC(=O)N([C@H](C)CO)C[C@@H]1C | . | . | / | / | . | .
Oc1ccc(CNc2ccccc2F)c2cccnc12 | . | . | . | . | 87 | 114!
CCOC(=O)c1c(C)[nH]c(C)c1C(=O)COC(=O)[C@@H](NC(=O)c1ccccc1OCC)C(C)C | / | / | . | . | / | 102
COC(=O)C1=C(C)N(Cc2ccc(C(F)(F)F)cc2)C(=NCc2ccccc2)NC1c1ccccc1 (stereo not given) | . | . | / | . | . | .
C[C@H]1Cn2cnc(C(=O)N3CCN(c4ccccc4)CC3)c2C(=O)N1 | . | . | / | . | . | 88
O=C(C[C@H]1C[C@@H]2c3cc(NC(=O)C4CCOCC4)ccc3O[C@@H]2[C@@H](CO)O1)NCc1ccccc1F | . | . | / | . | . | 82[16.7 µM]
C=C1C(=O)[C@]23C[C@H]1CC[C@H]2[C@]1(C)[C@@H](OC(C)=O)CC[C@@](C)(C(=O)O)[C@H]1C[C@@H]3O | . | . | . | . | 101 | .
Cc1cc(C(=O)N/N=C/c2cc([N+](=O)[O-])ccc2O)c2ccccc2n1 | / | / | . | / | / | /
C[C@@H]1CCCCO[C@H](CN(C)S(=O)(=O)c2ccc(Cl)cc2)[C@@H](C)CN([C@@H](C)CO)C(=O)c2cc(NC(=O)Nc3ccc(C(F)(F)F)cc3)ccc2O1 | / | . | / | . | 82 | .
CCC(=O)N1C[C@@H](C)[C@@H](OC)CN(C)C(=O)c2ccc(NC(=O)c3ccc(F)cc3)cc2OC[C@H]1C | . | . | / | . | / | /
O=C(Nc1cccc(Cl)c1)N1C[C@H]2[C@@H](c3ccccc31)[C@H](CO)N2Cc1ccccc1Cl | . | . | / | / | . | /
C[C@@H]1CN([C@H](C)CO)C(=O)c2cc(NS(=O)(=O)c3ccc(F)cc3)ccc2O[C@H]1CN(C)C | . | . | / | . | . | /
COC(=O)C[C@H]1C[C@H]2c3cc(NS(=O)(=O)c4ccc(OC)cc4)ccc3O[C@H]2[C@@H](CO)O1 | / | . | / | . | . | .
COc1ccc(-c2nc(C#N)c(N3CCCCCC3)o2)cc1OC | 27 | . | . | / | / | /
COc1ccc2c3c([nH]c2c1)[C@@H](CO)N(C)CC31CCN(S(=O)(=O)c2cccc(F)c2)CC1 | . | . | / | / | / | /
CCCNC(=O)C[C@@H]1CC[C@H]2[C@@H](COc3ccc(NC(=O)c4ccc(OC)cc4)cc3C(=O)N2C)O1 | / | . | / | . | . | .
C=C1C(=O)[C@]23C[C@H]1CC[C@H]2[C@]1(C)[C@@H](OC(C)=O)CC[C@@](C)(C(=O)OC)[C@H]1C[C@@H]3OC(C)=O | . | 61 | . | / | 117 | .
C[C@@H]1CN([C@H](C)CO)C(=O)c2ccccc2-c2ccccc2CO[C@@H]1CN(C)C(=O)c1ccccc1 | . | . | / | . | / | /
Cc1ccc(S(=O)(=O)N(C)CC(=O)N2CCCC2)cc1 | / | / | . | / | / | /
Cc1ccc(NC(=O)C[n+]2cc(-c3ccc(C)cc3)n3c2CCC3)cc1 | . | . | . | . | . | .
C[C@@H]1CN([C@H](C)CO)C(=O)c2cc(-c3ccc(C(=O)N(C)C)cc3)cnc2O[C@H]1CN(C)C(=O)CN(C)C | . | . | / | / | / | .
Cc1nnc(SCc2ccc(Cl)c(Cl)c2)s1 | . | . | . | . | . | .
COC(=O)C1=C(C)N(Cc2cccc(C(F)(F)F)c2)C(=NCc2ccc3c(c2)OCO3)NC1c1ccc(Cl)cc1 (stereo not given) | / | . | / | . | . | 63.5
SMILES | MLL AF4-AF9 inh | EWS-Fli block | Glyco luc inh | FN deposition inh | PAX8 reporter | Env fusion inh
COc1cc(/C=C2\SC(N)=NC2=O)cc(OC)c1 | . | . | . | . | . | 58.8
COc1ccc(Nc2ncnc3scc(-c4ccc(OC)cc4)c23)cc1 | . | 65 | . | . | . | /
C[C@]12c3[nH]c4ccc(Cl)cc4c3CCN1C(=O)[C@@H](CC(=O)NCc1ccco1)C[C@@H]2C(=O)N1CCCCC1 | . | . | . | 34 | . | .
CC(=O)Nc1ccc2c(c1)C(=O)N(C)[C@@H]1CC[C@@H](CC(=O)NCc3ccccc3)O[C@@H]1CO2 | . | . | / | . | . | .
COC(=O)c1ccc(COc2ccccc2/C=C(\C#N)C(=O)Nc2ccccc2C)cc1 | / | / | . | / | / | /
O=C(C[C@@H]1C=C[C@H](NC(=O)c2ccccc2)[C@H](CO)O1)NCc1ccc(Oc2ccccc2)cc1 | . | . | / | . | . | 61[16.7 µM]
Cc1ccc(S(=O)(=O)Nc2ccc3c(c2)C(=O)N([C@@H](C)CO)C[C@@H](C)[C@H](CN(C)S(=O)(=O)c2cn(C)cn2)OCCCC[C@@H](C)O3)cc1 | . | . | / | . | . | .
COc1ccc(-c2cn(CC[C@H]3CC[C@H](NS(=O)(=O)c4ccccc4C)[C@H](CO)O3)nn2)cc1 | . | . | / | / | . | 73[16.7 µM]
Cc1noc(C)c1S(=O)(=O)Nc1ccc2c(c1)CC(=O)N([C@@H](C)CO)C[C@@H](C)[C@H](CN(C)C(=O)Nc1ccc(F)cc1)O2 | . | . | / | . | . | .
C[C@@H]1CN([C@@H](C)CO)C(=O)c2cc(NC(=O)C3CCCCC3)ccc2O[C@@H](C)CCCCO[C@H]1CN(C)C(=O)Cc1ccccc1 | . | . | / | / | . | .
CS(=O)(=O)NCCCCNc1ccc(C(F)(F)F)cc1[N+](=O)[O-] | . | . | . | . | . | .
Cc1ccc2c(c1)c1c3n2CCN(CCC#N)C3CCC1 (stereo not given) | . | . | . | . | . | 72
Cc1c(C(=O)N(Cc2ccc(N(C)C)cc2)C2CCS(=O)(=O)C2)oc2ccccc12 (stereo not given) | 61 | . | . | . | . | .
CNC[C@H]1Oc2c(NC(=O)Nc3ccc4c(c3)OCO4)cccc2C(=O)N([C@H](C)CO)C[C@@H]1C | . | . | / | . | . | 64[16.7 µM]
C[C@H]1CN([C@@H](C)CO)C(=O)c2cc(NC(=O)C3CC3)ccc2O[C@@H]1CN(C)Cc1ccncc1 | . | . | / | / | . | .
Cc1ccc(C)c(S(=O)(=O)/N=C2\C=C(NS(=O)(=O)c3ccccc3)C(=O)c3ccccc32)c1 | . | . | . | . | . | .
CN(C)c1ccc(-n2cccc2/C=C/[N+](=O)[O-])cc1 | 25 | . | 64 | / | 72 | .
CC(C)(C)c1nc[nH]c(=O)c1Br | . | . | . | . | . | /
CCOC(=O)C1=C(C)Nc2ccccc2S1 | . | . | . | . | . | .
Cc1cc(/C=N/Nc2ncnc(N)c2[N+](=O)[O-])c(C)n1-c1ccccc1 | . | 83 | . | . | 62 | 55
COc1cc(CN2CC3(CCN(S(=O)(=O)c4cccc(F)c4)CC3)c3c([nH]c4cc(OC)ccc34)[C@H]2CO)cc(OC)c1 | . | . | / | / | . | /
Fc1cccc(-c2ccc(C3[C@H]4CNC[C@@H]3N4CC3CCOCC3)cc2)c1 (stereo not given in full) | . | / | / | . | / | /
O=C(NCc1ccccc1)C(c1ccco1)N(C(=O)c1csnn1)C1CC1 (stereo not given) | 41 | . | . | . | . | .
CS(=O)(=O)N1C[C@@H]2N[C@H](C1)[C@@H]2c1ccc(-c2ccccc2)cc1 | / | . | / | . | 76 | /
Cn1nc(C(F)(F)F)c(/C=N/OC(=O)c2ccccc2)c1SCc1ccccc1Cl | / | / | 55 | . | / | ?
Nc1[nH]nc2nc(N3CCOCC3)nc(-c3ccccc3)c12 | / | / | . | / | / | 67
COc1ccc(NC(=O)N(C)C[C@H]2Oc3c(NS(=O)(=O)c4ccc(C)cc4)cccc3C(=O)N([C@H](C)CO)C[C@@H]2C)cc1 | . | . | / | / | . | .
Oc1ccccc1Nc1nc(NCC2CCCO2)c2ccccc2n1 (stereo not given) | / | / | . | . | / | .
